Test results: ChEMBL document CHEMBL1255219, “Discovery of a β-d-2'-deoxy-2'-α-fluoro-2'-β-C-methyluridine nucleotide prodrug (PSI-7977) for the treatment of hepatitis C virus” (J Med Chem, 2010)

Tests used:
[1] = AUC (0 to infinity) in dog plasma at 50 mg/kg, po qd for 4 days; assay type: ADME, organism-based, Canis lupus familiaris; parameters: time infinity, dose 50 mg/kg, route oral
Summary of the method: (§1)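 Oral gavage (dog gastric, monkey nasogastric), 50 mg/kg in 20% w/v hydroxypropyl-β-cyclodextrin in water, 2.5 mL/kg, once daily for 4 consecutive days. Blood sampled into K2EDTA at 1, 2, 4, 6, 12 and 24 h postdose on day 3. Prodrug in plasma quantified by LC/MS/MS, noncompartmental analysis.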

Rattus norvegicus [2] = assay: Toxicity in rat assessed as change in body weight at 50 to 1800 mg/kg, po after 14 days; assay type: organism-based; parameters: dose 50-1800 mg/kg, route oral; settings: in vivo, 336 h
Summary of the method: (§2)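 Rats (CD SD, 4–5 weeks, 76–100 g) given a single oral dose of 50, 300 or 1800 mg/kg, or vehicle (30% PEG400/30% Tween 20/20% corn oil/20% water). Observed daily for 14 days with daily body weights. Necropsy on day 15 with macroscopic examination and liver and paired kidney weights.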

[3] = Cytotoxicity against human erythroid progenitor cells after 14 to 16 days
[4] = Cytotoxicity against human BxPC3 cells at 100 uM; assay type: cell-based; settings: bxpc-3, 100 µM
Summary of the method: (§3)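 Huh7, HepG2 and BxPC3 cells at 2 × 10^3 per well, CEM at 5 × 10^3 per well. Compound serially diluted from 100 μM, 8 days at 37 °C. MTS added for 2 h, absorbance read at 490 nm with medium-only blanks. CC50 taken relative to untreated cells.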

Canis familiaris [5] = assay: Metabolic stability in dog liver assessed as 2'-F-2'-C-Methyluridine-5''-triphosphate level at 50 mg/kg, po; assay type: ADME, organism-based, Canis lupus familiaris; parameters: dose 50 mg/kg, route oral; settings: in vivo
Summary of the method: (§4)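 Dogs and cynomolgus monkeys gavaged once daily with 50 mg/kg in 20% w/v hydroxypropyl-β-cyclodextrin for 4 days. At 4 h postdose on day 4, under pentobarbital, the liver was perfused with ice-cold saline via a portal cannula. Five lobe samples were snap-frozen and homogenized in 3 volumes of cold 70% methanol with 20 mM EDTA/EGTA. Prodrug and triphosphate measured by LC/MS/MS.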

Cynomolgus monkey [6] = assay: Metabolic stability in cynomolgus monkey liver assessed as 2'-F-2'-C-Methyluridine-5''-triphosphate level at 50 mg/kg, po; assay type: ADME, organism-based, Macaca fascicularis; parameters: dose 50 mg/kg, route oral; settings: in vivo; summary of the method: as §4
[7] = Permeability by PAMPA assay; assay type: ADME; settings: read-out: permeability
Summary of the method: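 PAMPA with a lecithin-in-dodecane (20 mg/mL) coated filter donor. Donor held 200 μg/mL compound in PBS pH 7.4 with 2% DMSO; acceptor held PBS with 2% DMSO. Left 24 h. Donor and acceptor concentrations measured by LC/MS/MS (MRM), and Pe calculated from concentrations, volumes, filter area and time.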

Rattus norvegicus [8] = assay: Toxicity in rat assessed as change in macroscopic pathology at 50 to 1800 mg/kg, po after 14 days; assay type: organism-based; parameters: dose 50-1800 mg/kg, route oral; settings: in vivo, 336 h; summary of the method: as §2
[9] = AUC (0 to infinity) in cynomolgus monkey plasma at 50 mg/kg, po qd for 4 days; assay type: ADME, organism-based, Macaca fascicularis; parameters: time infinity, dose 50 mg/kg, route oral; summary of the method: as §1
Rattus norvegicus [10] = assay: Toxicity in rat assessed as change in kidney weight at 50 to 1800 mg/kg, po after 14 days; assay type: organism-based; parameters: dose 50-1800 mg/kg, route oral; settings: in vivo, 336 h; summary of the method: as §2
Rattus norvegicus [11] = assay: AUC (0 to t) in rat liver assessed as 2'-F-2'-C-Methyluridine-5''-TP level at 50 mg/kg, po; assay type: ADME, organism-based; parameters: dose 50 mg/kg, route oral; settings: in vivo
Summary of the method: (§5)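 Rats given a single oral gavage dose of 50 mg/kg in 0.5% carboxymethylcellulose sodium, 5 mL/kg. Livers taken at 0.5, 1, 2, 4, 6 and 12 h after CO2 sacrifice and ice-cold saline perfusion, then snap-frozen. Homogenized in 3 volumes of cold 70% methanol with 20 mM EDTA/EGTA. Triphosphate measured by LC/MS/MS (ESI, MRM negative mode), noncompartmental analysis.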

Rattus norvegicus [12] = assay: Cmax in rat liver assessed as 2'-F-2'-C-Methyluridine-5''-TP level at 50 mg/kg, po; assay type: ADME, organism-based; parameters: dose 50 mg/kg, route oral; settings: in vivo; summary of the method: as §5
Homo sapiens = organism: Homo sapiens; assay: Half life in human plasma at 100 uM
[13] = AUC (0 to t) in dog plasma at 50 mg/kg, po qd for 4 days; assay type: ADME, organism-based, Canis lupus familiaris; parameters: dose 50 mg/kg, route oral; summary of the method: as §1
[14] = Cmax in cynomolgus monkey plasma at 50 mg/kg, po qd for 4 days; assay type: ADME, organism-based, Macaca fascicularis; parameters: dose 50 mg/kg, route oral; summary of the method: as §1
[15] = Half life in simulated gastric fluid at pH 1.2 at 50 ug/mL; assay type: physicochemical
Summary of the method: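 Compound at 50 μg/mL in simulated gastric fluid (pH 1.2) or simulated intestinal fluid (pH 7.5), 37 °C, 20 h. Injected by reverse-phase HPLC every 2 h, peak area at 260 nm. Percent parent remaining relative to 0 h, giving half-life.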

[16] = Half life in human liver S9 fraction at 100 uM; assay type: ADME, subcellular
Summary of the method: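 Compound at 100 μM in 50 mM K2HPO4 pH 7.4 with 5 mM MgCl2. Started with 4 mg/mL human liver S9 at 37 °C. Samples at 0–24 h quenched with acetonitrile. Parent remaining measured by LC/MS/MS peak area relative to 0 h, and half-life calculated.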

[17] = Cytotoxicity against HuH7 cells at 100 uM; assay type: cell-based; settings: human, huh-7, 100 µM; summary of the method: as §3
CCRF-CEM = assay: Cytotoxicity against human CEM cells at 100 uM; assay type: cell-based; summary of the method: as §3
Rattus norvegicus [18] = assay: Toxicity in rat assessed as change in liver weight at 50 to 1800 mg/kg, po after 14 days; assay type: organism-based; parameters: dose 50-1800 mg/kg, route oral; settings: in vivo, 336 h; summary of the method: as §2
Rattus norvegicus [19] = assay: AUC (0 to infinity) in rat liver assessed as 2'-F-2'-C-Methyluridine-5''-TP level at 50 mg/kg, po; assay type: ADME, organism-based; parameters: time infinity, dose 50 mg/kg, route oral; settings: in vivo; summary of the method: as §5
Rattus norvegicus [20] = assay: Toxicity in rat assessed as mortality at 50 to 1800 mg/kg, po after 14 days; assay type: organism-based; parameters: dose 50-1800 mg/kg, route oral; settings: in vivo, 336 h; summary of the method: as §2
Cynomolgus monkey [21] = assay: Metabolic stability in cynomolgus monkey liver assessed as prodrug level at 50 mg/kg, po; assay type: ADME, organism-based, Macaca fascicularis; parameters: dose 50 mg/kg, route oral; settings: in vivo; summary of the method: as §4
[22] = AUC (0 to t) in cynomolgus monkey plasma at 50 mg/kg, po qd for 4 days; assay type: ADME, organism-based, Macaca fascicularis; parameters: dose 50 mg/kg, route oral; summary of the method: as §1
Hepatitis C virus [23] = assay: Antiviral activity against HCV infected in human clone A cells; assay type: functional, Hepacivirus hominis; settings: Hepatitis C virus
Summary of the method: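 Clone A replicon cells seeded at 1500 cells/well. Compounds serially diluted in G418-free culture medium and added, then incubated 4 days at 37 °C in 5% CO2. HCV RNA quantified by real-time RT-PCR as ΔCt relative to the mean no-drug control.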

[24] = Cmax in dog plasma at 50 mg/kg, po qd for 4 days; assay type: ADME, organism-based, Canis lupus familiaris; parameters: dose 50 mg/kg, route oral; summary of the method: as §1
[25] = Tmax in cynomolgus monkey plasma at 50 mg/kg, po qd for 4 days; assay type: ADME, organism-based, Macaca fascicularis; parameters: dose 50 mg/kg, route oral; summary of the method: as §1
Hepatitis C virus [26] = assay: Antiviral activity against HCV infected in human clone A cells assessed as inhibition of cellular rRNA replication at 50 uM; assay type: functional, Hepacivirus hominis
Rattus norvegicus [27] = assay: Tmax in rat liver assessed as 2'-F-2'-C-Methyluridine-5''-TP level at 50 mg/kg, po; assay type: ADME, organism-based; parameters: dose 50 mg/kg, route oral; settings: in vivo; summary of the method: as §5
[28] = Half life in simulated intestinal fluid of pH 7.5 at 50 ug/mL; assay type: physicochemical
Summary of the method: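 Compound at 50 μg/mL in simulated gastric fluid (pH 1.2) or simulated intestinal fluid (pH 7.5), 37 °C, 20 h. Injected by reverse-phase HPLC every 2 h, peak area at 260 nm.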

[29] = Cytotoxicity against human myeloid progenitor cells after 14 to 16 days
Canis familiaris [30] = assay: Metabolic stability in dog liver assessed as prodrug level at 50 mg/kg, po; assay type: ADME, organism-based, Canis lupus familiaris; parameters: dose 50 mg/kg, route oral; settings: in vivo; summary of the method: as §4
HepG2 = assay: Cytotoxicity against human HepG2 cells at 100 uM; assay type: cell-based; settings: hepg2, 100 µM; summary of the method: as §3
[31] = Tmax in dog plasma at 50 mg/kg, po qd for 4 days; assay type: ADME, organism-based, Canis lupus familiaris; parameters: dose 50 mg/kg, route oral; summary of the method: as §1

| SMILES | AUC(0-inf) [1] [ng·h/mL] | Activity (Rattus norvegicus [2]) | IC50 [3] [µM] | Activity [4] | Drug uptake (Canis familiaris [5]) [ng/g] | Papp [7] [×10⁻⁶ cm/s] | Activity (Rattus norvegicus [8]) | Activity (Rattus norvegicus [10]) | AUC (Rattus norvegicus [11]) [ng·h/g] | Cmax (Rattus norvegicus [12]) [ng/g] | half-life at 100 µM (Homo sapiens) [h] | AUC(0-t) at 96 h [13] [ng·h/mL] | Cmax [14] [ng/mL] | half-life at 50 ug/mL [15] [h] | half-life at 100 µM [16] [h] | Activity [17] | AUC (Rattus norvegicus [19]) [ng·h/g] | EC90 (Hepatitis C virus [23]) [µM] | inhibition at 50 µM (Hepatitis C virus [26]) [%] | Tmax (Rattus norvegicus [27]) [h] | also measured |
| --- | --- | --- | --- | --- | --- | --- | --- | --- | --- | --- | --- | --- | --- | --- | --- | --- | --- | --- | --- | --- | --- |
| COC(=O)[C@H](C)NP(=O)(OC[C@H]1O[C@@H](n2ccc(=O)[nH]c2=O)[C@](C)(F)[C@@H]1O)Oc1ccccc1 (some centres not stated) | 420 | Non-toxic | > 50 | Non-toxic | 4960 | 0.007 | Non-toxic | Non-toxic | 14206 | 1985 | 16.7 | 418 | 19 | 15.5 | 0.18 | Non-toxic | 18968 | 0.91 | 0 | 6 | Drug uptake (Cynomolgus monkey [6]): 26 ng/g; AUC(0-inf) [9]: 34 ng·h/mL; Activity (CCRF-CEM): Non-toxic; Activity (Rattus norvegicus [18]): Non-toxic; Activity (Rattus norvegicus [20]): Non-toxic; Drug uptake (Cynomolgus monkey [21]): 4.66 ng/g; AUC(0-t) at 96 h [22]: 27 ng·h/mL; Cmax [24]: 317 ng/mL; Tmax [25]: 0.25 h; half-life at 50 ug/mL [28]: > 20 h; IC50 [29]: > 50 µM; Drug uptake (Canis familiaris [30]): 5.24 ng/g; Activity (HepG2): Non-toxic; Tmax [31]: 1 h |
| C[C@H](NP(=O)(OC[C@H]1O[C@@H](n2ccc(=O)[nH]c2=O)[C@](C)(F)[C@@H]1O)Oc1ccc(F)cc1)C(=O)OC1CCCCC1 (some centres not stated) | 62 | Non-toxic | 37 | Non-toxic | 476 | 0.488 | Non-toxic | Non-toxic | 8937 | 716 | > 24 | 54 | 1.8 | 20 | 0.18 | Non-toxic | 9888 | 0.04 | 52.1 | 4 | Activity (CCRF-CEM): Non-toxic; Activity (Rattus norvegicus [18]): Non-toxic; Activity (Rattus norvegicus [20]): Non-toxic; Drug uptake (Cynomolgus monkey [21]): 13 ng/g; Cmax [24]: 36 ng/mL; Tmax [25]: 6 h; half-life at 50 ug/mL [28]: > 20 h; IC50 [29]: 30 µM; Drug uptake (Canis familiaris [30]): 8.72 ng/g; Activity (HepG2): Non-toxic; Tmax [31]: 0.25 h |
| CC(C)OC(=O)[C@H](C)NP(=O)(OC[C@H]1O[C@@H](n2ccc(=O)[nH]c2=O)[C@](C)(F)[C@@H]1O)Oc1ccccc1 (some centres not stated) | 6900 | Non-toxic | > 50 | Non-toxic | 10560 | 0.046 | Non-toxic | Non-toxic | 16796 | 1934 |  | 6890 | 33 | 22 | 0.57 | Non-toxic | 18080 | 0.52 | 25.9 | 4 | Drug uptake (Cynomolgus monkey [6]): 57 ng/g; AUC(0-inf) [9]: 170 ng·h/mL; Activity (CCRF-CEM): Non-toxic; Activity (Rattus norvegicus [18]): Non-toxic; Activity (Rattus norvegicus [20]): Non-toxic; Drug uptake (Cynomolgus monkey [21]): 177 ng/g; AUC(0-t) at 96 h [22]: 86 ng·h/mL; Cmax [24]: 6180 ng/mL; Tmax [25]: 1 h; IC50 [29]: > 50 µM; Drug uptake (Canis familiaris [30]): 612 ng/g; Activity (HepG2): Non-toxic; Tmax [31]: 0.5 h |
| CC(C)OC(=O)[C@H](C)NP(=O)(OC[C@H]1O[C@@H](n2ccc(=O)[nH]c2=O)[C@](C)(F)[C@@H]1O)Oc1ccc(Cl)cc1 (some centres not stated) |  |  |  |  |  |  |  |  | 5143 | 339 | > 24 |  |  | > 20 | 0.35 |  | 8468 | 0.42 | 0 | 1 | half-life at 50 ug/mL [28]: > 20 h |
